In brackets after ≈: the same amount, converted by molar mass. Activity calls are given as the source filed them. No cut-off for these calls is given here.
Assays:
Aspergillus fumigatus [1] = experiment: Antifungal activity against Aspergillus fumigatus ATCC 90906 at 20 ug/mL by microscopy; format: functional, organism-based
Summary of the method: (§1)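 Modified NCCLS microdilution. Samples in DMSO serially diluted in saline and tested in duplicate against inocula standardized to 0.5 McFarland. Broths: C. albicans SDB or RPMI 1640; C. neoformans SDB; A. fumigatus YM broth. Highest final concentration 20 µg/mL. MIC read visually as the lowest concentration with no detectable growth (for Alamar Blue wells, no blue-to-pink change).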

Cryptococcus neoformans [2] = experiment: Antifungal activity against Cryptococcus neoformans ATCC 90113 at 20 ug/mL by microscopy; format: functional, organism-based; summary of the method: as §1
Aspergillus fumigatus [3] = experiment: Antifungal activity against Aspergillus fumigatus ATCC 90906 assessed as inhibition of fungal growth at 20 ug/mL by alamar blue assay; format: functional, organism-based
Summary of the method: (§2)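 Broth microdilution modified from NCCLS. DMSO stocks serially diluted in saline and plated in duplicate. Inoculum set by 0.5 McFarland standard. Media: C. albicans in SDB or RPMI 1640; C. neoformans in SDB; A. fumigatus in RPMI-1640 + 5% Alamar Blue. Highest final concentration 20 µg/mL. Plates read before and after incubation by fluorescence 544ex/590em (A. fumigatus) or OD 630 nm. IC50 from percent growth vs concentration.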

Cryptococcus neoformans [4] = experiment: Fungicidal activity against Cryptococcus neoformans ATCC 90113 at 20 ug/mL; format: functional, organism-based
Aspergillus fumigatus [5] = experiment: Fungicidal activity against Aspergillus fumigatus ATCC 90906 at 20 ug/mL; format: functional, organism-based
Candida albicans [6] = experiment: Fungicidal activity against Candida albicans ATCC 90028 at 20 ug/mL; format: functional, organism-based
Candida albicans [7] = experiment: Antifungal activity against Candida albicans ATCC 90028 at 20 ug/mL by microscopy; format: functional, organism-based; summary of the method: as §1
Candida albicans [8] = experiment: Antifungal activity against Candida albicans ATCC 90028 assessed as inhibition of fungal growth at 20 ug/mL by alamar blue assay; format: functional, organism-based; summary of the method: as §2
Vero = experiment: Cytotoxicity against african green monkey Vero cells at 20 ug/mL after 48 hrs by neutral red assay; format: cell-based; settings: chlorocebus sabaeus
Summary of the method: (§3)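 Vero kidney fibroblasts seeded at 25,000 cells/well and grown 24 h, then exposed to samples up to 20 µg/ml for 48 h. Viable cells measured by neutral red assay. IC50 taken from growth-inhibition vs concentration curves. DMSO served as vehicle control.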

Cryptococcus neoformans [9] = experiment: Antifungal activity against Cryptococcus neoformans ATCC 90113 assessed as inhibition of fungal growth at 20 ug/mL by alamar blue assay; format: functional, organism-based; summary of the method: as §2
Candida albicans [10] = experiment: Antifungal activity against Candida albicans ATCC 90028 by microscopy; format: functional; summary of the method: as §1
Candida albicans [11] = experiment: Fungicidal activity against Candida albicans ATCC 90028; format: functional
Candida albicans [12] = experiment: Antifungal activity against Candida albicans ATCC 90028 assessed as inhibition of fungal growth by alamar blue assay; format: functional, organism-based; summary of the method: as §2
Cryptococcus neoformans [13] = experiment: Antifungal activity against Cryptococcus neoformans ATCC 90113 by microscopy; format: functional
Summary of the method: as §1, with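 “McFarland.” for “McFarland. Broths: C. albicans SDB or RPMI 1640; C. neoformans SDB; A. fumigatus YM broth.”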

[14] = Cytotoxicity against african green monkey Vero cells after 48 hrs by neutral red assay; format: cell-based; settings: chlorocebus sabaeus, read-out: TC50; summary of the method: as §3
Cryptococcus neoformans [15] = experiment: Antifungal activity against Cryptococcus neoformans ATCC 90113 assessed as inhibition of fungal growth by alamar blue assay; format: functional, organism-based; summary of the method: as §2
Cryptococcus neoformans [16] = experiment: Fungicidal activity against Cryptococcus neoformans ATCC 90113; format: functional
[17] = Cytotoxicity against african green monkey Vero cells; format: cell-based; settings: chlorocebus sabaeus, read-out: TC50 (the source's name); summary of the method: as §3
Aspergillus fumigatus [18] = experiment: Antifungal activity against Aspergillus fumigatus ATCC 90906 assessed as inhibition of fungal growth by alamar blue assay; format: functional, organism-based; settings: Aspergillus fumigatus, ATCC 90906; read-out: IC50; summary of the method: as §2
Aspergillus fumigatus [19] = experiment: Fungicidal activity against Aspergillus fumigatus ATCC 90906; format: functional
Aspergillus fumigatus [20] = experiment: Antifungal activity against Aspergillus fumigatus ATCC 90906 by microscopy; format: functional; summary of the method: as §1
Cryptococcus neoformans [21] = experiment: Antifungal activity against Cryptococcus neoformans at 20 ug/mL

MIC (Candida albicans [10]) [µg/mL]	MIC (Cryptococcus neoformans [13]) [µg/mL]	Compound	Activity (Aspergillus fumigatus [1])	Activity (Cryptococcus neoformans [2])	inhibition (Aspergillus fumigatus [3])	Activity (Cryptococcus neoformans [4])	Activity (Aspergillus fumigatus [5])	Activity (Candida albicans [6])	Activity (Candida albicans [7])	inhibition (Candida albicans [8])	Activity (Vero)	inhibition (Cryptococcus neoformans [9])	IC50 (Candida albicans [12]) [µg/mL]	CC50 at 48 h [14] [µg/mL]	IC50 (Cryptococcus neoformans [15]) [µg/mL]	MFC (Cryptococcus neoformans [16]) [µg/mL]	further results
20	5	C[n+]1cccc(N(CCCCCC2CCCCC2)c2ccc(C#N)cc2)c1.[I-]			inactive								19	> 10	2.6	5	MFC (Candida albicans [11]): > 20 µg/mL
	20 (≈ 86.1 µM)	C[n+]1c2ccccc2cc2[n-]c3ccccc3c21 [CRYPTOLEPINE]											20 (≈ 86.1 µM)				CC50 [17]: 3.2 µg/mL (≈ 13.8 µM); MIC (Cryptococcus neoformans [21]): 12.5 µg/mL (≈ 53.8 µM)
20	2.5	C[n+]1cccc(N(CCCCCC2CCCCC2)c2ccc(F)cc2)c1.[I-]	inactive		inactive		inactive	inactive	inactive	inactive			9.6	> 10	1.4	2.5	
10	2.5	COc1ccc(N(CCCCCC2CCCCC2)c2ccc[n+](C)c2)cc1.[I-]			inactive								5.1	> 10	1.4	2.5	MFC (Candida albicans [11]): 20 µg/mL
	5	C[n+]1cccc(N(CCCCCC2CCCCC2)c2cccc(C#N)c2)c1.[I-]			inactive			inactive	inactive	inactive				> 10	3.5	5	
20	2.5	C[n+]1cccc(N(CCCCCC2CCCCC2)c2ccccc2)c1.[I-]	inactive				inactive	inactive	inactive	inactive			8.3	> 10	1.5	2.5	IC50 (Aspergillus fumigatus [18]): 19.7 µg/mL

The remaining lines, values behind:

Compound	MIC (Candida albicans [10]) [µg/mL]	MIC (Cryptococcus neoformans [13]) [µg/mL]	Activity (Aspergillus fumigatus [1])	Activity (Cryptococcus neoformans [2])	inhibition (Aspergillus fumigatus [3])	Activity (Cryptococcus neoformans [4])	Activity (Aspergillus fumigatus [5])	Activity (Candida albicans [6])	Activity (Candida albicans [7])	inhibition (Candida albicans [8])	Activity (Vero)	inhibition (Cryptococcus neoformans [9])	IC50 (Candida albicans [12]) [µg/mL]	CC50 at 48 h [14] [µg/mL]	IC50 (Cryptococcus neoformans [15]) [µg/mL]	MFC (Cryptococcus neoformans [16]) [µg/mL]	further results
C[n+]1cc(Nc2ccccc2Cl)cc2ccccc21.[I-]			inactive	inactive	inactive	inactive	inactive	inactive	inactive	inactive	Non-toxic	inactive					
C[n+]1cc(Nc2cccc(Cl)c2)cc2ccccc21.[I-]			inactive	inactive	inactive	inactive	inactive	inactive	inactive	inactive	Non-toxic	inactive					
C[C@@H]1[C@H](O)[C@@H](C)/C=C/C=C/C=C/C=C/C=C/C=C/C=C/[C@H](O[C@@H]2O[C@H](C)[C@@H](O)[C@H](N)[C@@H]2O)C[C@@H]2O[C@](O)(C[C@@H](O)C[C@@H](O)[C@H](O)CC[C@@H](O)C[C@@H](O)CC(=O)O[C@H]1C)C[C@H](O)[C@H]2C(=O)O [AMPHOTERICIN B]	0.6 (≈ 0.649 µM)													7.6 (≈ 8.22 µM)	1.3 (≈ 1.41 µM)	1 (≈ 1.08 µM)	CC50 [17]: 7.6 µg/mL (≈ 8.22 µM); IC50 (Aspergillus fumigatus [18]): 0.7 µg/mL (≈ 0.758 µM); MFC (Candida albicans [11]): 1.3 µg/mL (≈ 1.41 µM); MFC (Aspergillus fumigatus [19]): 5 µg/mL (≈ 5.41 µM); MIC (Aspergillus fumigatus [20]): 1.3 µg/mL (≈ 1.41 µM)
C[n+]1cccc(Nc2ccccc2)c1.[I-]											Non-toxic						
C[n+]1cc(Nc2ccccc2)cc2ccccc21.[I-]			inactive	inactive	inactive	inactive	inactive	inactive	inactive	inactive	Non-toxic	inactive					
C[n+]1cc(Nc2ccc(Cl)cc2)cc2ccccc21.[I-]			inactive	inactive	inactive	inactive	inactive	inactive	inactive	inactive	Non-toxic	inactive					

— ChEMBL document CHEMBL1641580, “Identification of 3-phenylaminoquinolinium and 3-phenylaminopyridinium salts as new agents against opportunistic fungal pathogens” (Bioorg Med Chem, 2011)
